Converted amounts (≈) assume the structure as drawn.

Common to all, as to assay type: functional, organism-based
The test system of one experiment is Aspergillus fumigatus. In words: Antifungal activity against Aspergillus fumigatus ATCC 10894. The gist of the method: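 A. fumigatus grown on potato dextrose agar, then in broth at 28 °C for 48 h. Final inoculum was 10^4 mycelial fragments/mL in PDB. Samples were 10 mg/mL DMSO stocks, serially diluted and tested in triplicate. A595 was read after incubation. IC50 came from the inhibition-rate vs concentration plot. MIC was the lowest concentration giving complete growth inhibition.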

In another experiment the test system is Staphylococcus aureus. The experiment in a line: Antimicrobial activity against Staphylococcus aureus ATCC 6538. In short, it runs like this: (§1)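 Bacteria grown on Mueller-Hinton agar, then in broth at 37 °C for 24 h. Final suspension was 10^6 cells/mL in MHB. Samples were 10 mg/mL DMSO stocks, serially diluted and tested in triplicate. Absorbance at 595 nm was read after incubation. IC50 came from plotting inhibition rate vs concentration. MIC was the lowest concentration completely inhibiting growth.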

Another experiment relates to Streptococcus pneumoniae. The experiment in a line: Antimicrobial activity against Streptococcus pneumoniae CGMCC 1.1692. The gist of the method: as §1
A further experiment concerns Escherichia coli. In words: Antimicrobial activity against Escherichia coli CGMCC 1.2340. The gist of the method:
as §1

Usually IC50 stands for the concentration that gives 50% inhibition. A low value points to greater potency. What is called MIC is the smallest concentration in the dilution series that meets the test's criterion for growth inhibition. A higher MIC goes with a less susceptible organism. In the experiment on Aspergillus fumigatus, `OC(Cn1cncn1)(Cn1cncn1)c1ccc(F)cc1F` [FLUCONAZOLE] returned an IC50 of 7.35 µM and an MIC of 163 µM (≈ 50 µg/mL).
Regarding `COC(=O)C1=CC(=O)C=C(OC)[C@]12Oc1cc(C)cc(OC(=O)c3c(O)cc(C)cc3Oc3c(OC)cc(O)cc3C(=O)OC)c1C2=O` [GEOMYCIN C], the IC50 in the experiment with Staphylococcus aureus was 17.3 µM; in the experiment on Streptococcus pneumoniae, 36.2 µM; in the experiment with Escherichia coli, 12.9 µM. The MIC in the experiment on Staphylococcus aureus came to 75.8 µM (≈ 50.1 µg/mL); against Streptococcus pneumoniae, 152 µM (≈ 100 µg/mL); with Escherichia coli, 30.3 µM (≈ 20 µg/mL).
In the experiment with Aspergillus fumigatus, `COC(=O)c1cc(OC(=O)c2c(O)cc(C)cc2Oc2c(OC)cc(O)cc2C(=O)OC)cc(OC)c1Oc1cc(C)cc(O)c1C(=O)O` [GEOMYCIN B] showed an IC50 of 0.86 µM and an MIC of 29.5 µM (≈ 20 µg/mL).
Turning to `CCOC(=O)c1c(O)cc(C)cc1Oc1c(OC)cc(O)cc1C(=O)OC` [ETHYL ASTERRATE], the IC50 in the experiment on Aspergillus fumigatus, in the experiment on Staphylococcus aureus, in the experiment with Streptococcus pneumoniae and in the experiment with Escherichia coli was more than 50 µM each time.
On to `COC(=O)c1cc(OC(=O)c2c(O)cc(C)cc2Oc2c(OC)cc(O)cc2C(=O)OC)cc(OC)c1Oc1cc(C)cc(O)c1C(=O)OC` [GEOMYCIN A], for which the IC50 in the experiment with Aspergillus fumigatus, in the experiment with Staphylococcus aureus, with Streptococcus pneumoniae and with Escherichia coli was more than 50 µM throughout.
Regarding `CCCCOC(=O)c1c(O)cc(C)cc1Oc1c(OC)cc(O)cc1C(=O)OC` [BUTYL ASTERRATE], the 50% inhibitory concentration (IC50) in the experiment on Aspergillus fumigatus, in the experiment on Staphylococcus aureus, in the experiment with Streptococcus pneumoniae and in the experiment with Escherichia coli was more than 50 µM in each case.
In the experiment with Escherichia coli, `CN[C@@H]1[C@H](O[C@H]2[C@H](O[C@H]3[C@H](O)[C@@H](O)[C@H](N=C(N)N)[C@@H](O)[C@@H]3N=C(N)N)O[C@@H](C)[C@]2(O)C=O)O[C@@H](CO)[C@H](O)[C@H]1O` [STREPTOMYCIN] yielded an IC50 of 1.05 µM and an MIC of 11.2 µM (≈ 6.51 µg/mL).

Source of the values: ChEMBL document CHEMBL1156653, “Bioactive asterric acid derivatives from the Antarctic ascomycete fungus Geomyces sp” (J Nat Prod, 2008).
